Experimental data reported in ChEMBL document CHEMBL3046353, “Synthesis and fungicidal activity of some 5-membered heterocyclic derivatives containing benzimidazoles” (1993).
The source made the active and inactive calls. The rule behind the calls is not given here.

What was measured:
[1] = tested on: Sagittaria latifolia; assay: Herbicidal activity against Sagittaria latifolia (broadleaf arrowhead) under paddy conditions; type: functional, organism-based
[2] = tested on: Schoenoplectus acutus; assay: Pre-emergence herbicidal activity against Schoenoplectus acutus (hardstem bulrush); type: functional, organism-based
[3] = tested on: Musca domestica; assay: Insecticidal activity against Musca domestica (house fly); type: functional, organism-based
[4] = tested on: Culex pipiens pallens; assay: Insecticidal activity against Culex pipiens pallens (mosquito) at 3 to 5 ppm; type: functional, organism-based
[5] = tested on: Convolvulaceae; assay: Herbicidal activity against Convolvulaceae (morning glory family) under paddy conditions; type: functional, organism-based
[6] = tested on: Abutilon theophrasti; assay: Post-emergence herbicidal activity against Abutilon theophrasti (velvetleaf); type: functional, organism-based
[7] = tested on: Oryza sativa; assay: Pre-emergence herbicidal activity against Oryza sativa (rice); type: functional, organism-based
[8] = tested on: Oryza sativa; assay: Herbicidal activity against Oryza sativa (rice) under paddy conditions; type: functional, organism-based
[9] = tested on: Tetranychus cinnabarinus; assay: Insecticidal activity against Tetranychus cinnabarinus (carmine spider mite); type: functional, organism-based
[10] = tested on: Echinochloa crus-galli; assay: Herbicidal activity against Echinochloa crus-galli (barnyard grass) under paddy conditions; type: functional, organism-based
[11] = tested on: Echinochloa crus-galli; assay: Pre-emergence herbicidal activity against Echinochloa crus-galli (barnyard grass); type: functional, organism-based
[12] = tested on: Echinochloa crus-galli; assay: Post-emergence herbicidal activity against Echinochloa crus-galli (barnyard grass); type: functional, organism-based
[13] = tested on: Schoenoplectus acutus; assay: Post-emergence herbicidal activity against Schoenoplectus acutus (hardstem bulrush); type: functional, organism-based
[14] = tested on: Avena sativa; assay: Post-emergence herbicidal activity against Avena sativa; type: functional, organism-based
[15] = tested on: Avena sativa; assay: Herbicidal activity against Avena sativa under paddy conditions; type: functional, organism-based
[16] = tested on: Sagittaria latifolia; assay: Post-emergence herbicidal activity against Sagittaria latifolia (broadleaf arrowhead); type: functional, organism-based
[17] = tested on: Sagittaria latifolia; assay: Pre-emergence herbicidal activity against Sagittaria latifolia (broadleaf arrowhead); type: functional, organism-based
[18] = tested on: Convolvulaceae; assay: Post-emergence herbicidal activity against Convolvulaceae (morning glory family); type: functional, organism-based
[19] = tested on: Helminthosporium; assay: Fungicidal activity against Helminthosporium oryzae at 500 ppm after 7 days by poisoned food technique; type: functional; settings: 168 h, read-out: GI
How it was run: (§1)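 Cultures kept on potato dextrose agar. Each compound, dissolved in acetone, was added to potato dextrose agar at a final 500 ppm (w/v) (poisoned food technique). A disc cut from the periphery of a seven-day-old culture was inoculated onto each set. Control sets held potato dextrose agar only. The read-out is percentage inhibition of fungal growth relative to control.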

[20] = tested on: Avena sativa; assay: Pre-emergence herbicidal activity against Avena sativa; type: functional, organism-based
[21] = tested on: Convolvulaceae; assay: Pre-emergence herbicidal activity against Convolvulaceae (morning glory family); type: functional, organism-based
[22] = tested on: Oryza sativa; assay: Post-emergence herbicidal activity against Oryza sativa (rice); type: functional, organism-based
[23] = tested on: Abutilon theophrasti; assay: Pre-emergence herbicidal activity against Abutilon theophrasti (velvetleaf); type: functional, organism-based
[24] = tested on: Spodoptera litura; assay: Insecticidal activity against Spodoptera litura; type: functional, organism-based
[25] = tested on: Schoenoplectus acutus; assay: Herbicidal activity against Schoenoplectus acutus (hardstem bulrush) under paddy conditions; type: functional, organism-based
[26] = tested on: Rhizoctonia solani; assay: Fungicidal activity against Rhizoctonia solani at 500 ppm after 7 days by poisoned food technique; type: functional; settings: 168 h, read-out: GI; how it was run: as §1

| Structure (SMILES) | Activity [1] | Activity [2] | Activity [3] | Activity [4] | Activity [5] | Activity [6] | Activity [7] | Activity [8] | Activity [9] | Activity [10] | Activity [11] | Activity [12] | Activity [13] | Activity [14] | Activity [15] | Activity [16] | Activity [17] | Activity [18] | inhibition of growth at 500 ppm [19] [%] | Activity [20] | also measured |
| --- | --- | --- | --- | --- | --- | --- | --- | --- | --- | --- | --- | --- | --- | --- | --- | --- | --- | --- | --- | --- | --- |
| c1ccc(-c2nnc(SCc3nc4ccccc4[nH]3)s2)cc1 | inactive | inactive | inactive | Active | inactive | inactive | inactive | inactive | inactive | inactive | inactive | inactive | inactive | inactive | inactive | inactive | inactive | inactive | 74.3 | inactive | Activity [21]: inactive; Activity [22]: inactive; Activity [23]: inactive; Activity [24]: inactive; Activity [25]: inactive; inhibition of growth at 500 ppm [26]: 69.8% |
| Clc1ccc(-c2nnc(SCc3nc4ccccc4[nH]3)s2)cc1 | inactive | inactive | inactive | Active | inactive | inactive | inactive | inactive | inactive | inactive | inactive | inactive | inactive | inactive | inactive | inactive | inactive | inactive | 52.5 | inactive | Activity [21]: inactive; Activity [22]: inactive; Activity [23]: inactive; Activity [24]: inactive; Activity [25]: inactive; inhibition of growth at 500 ppm [26]: 39% |
| Cc1ccc2[nH]c(CSc3nnc(-c4cccc(Cl)c4)s3)nc2c1 | inactive | inactive | inactive | Active | inactive | inactive | inactive | inactive | inactive | inactive | inactive | inactive | inactive | inactive | inactive | inactive | inactive | inactive | 81.2 | inactive | Activity [21]: inactive; Activity [22]: inactive; Activity [23]: inactive; Activity [24]: inactive; Activity [25]: inactive; inhibition of growth at 500 ppm [26]: 60.4% |
| Cc1ccc2[nH]c(CSc3nnc(-c4ccccc4)s3)nc2c1 | inactive | inactive | inactive | Active | inactive | inactive | inactive | inactive | inactive | inactive | inactive | inactive | inactive | inactive | inactive | inactive | inactive | inactive | 71.3 | inactive | Activity [21]: inactive; Activity [22]: inactive; Activity [23]: inactive; Activity [24]: inactive; Activity [25]: inactive; inhibition of growth at 500 ppm [26]: 64.5% |
| Clc1ccccc1-c1nnc(SCc2nc3ccccc3[nH]2)s1 | inactive | inactive | inactive | Active | inactive | inactive | inactive | inactive | inactive | inactive | inactive | inactive | inactive | inactive | inactive | inactive | inactive | inactive | 68.2 | inactive | Activity [21]: inactive; Activity [22]: inactive; Activity [23]: inactive; Activity [24]: inactive; Activity [25]: inactive; inhibition of growth at 500 ppm [26]: 49.8% |
| c1ccc2[nH]c(CSc3nnc(-c4ccncc4)o3)nc2c1 | inactive | inactive | inactive | Active | inactive | inactive | inactive | inactive | inactive | inactive | inactive | inactive | inactive | inactive | inactive | inactive | inactive | inactive | 49.8 | inactive | Activity [21]: inactive; Activity [22]: inactive; Activity [23]: inactive; Activity [24]: inactive; Activity [25]: inactive; inhibition of growth at 500 ppm [26]: 32% |
| Cc1ccc2[nH]c(CSc3nnc(-c4ccc(Cl)cc4)o3)nc2c1 | inactive | inactive | inactive | Active | inactive | inactive | inactive | inactive | inactive | inactive | inactive | inactive | inactive | inactive | inactive | inactive | inactive | inactive | 100 | inactive | Activity [21]: inactive; Activity [22]: inactive; Activity [23]: inactive; Activity [24]: inactive; Activity [25]: inactive; inhibition of growth at 500 ppm [26]: 100% |
| Clc1cccc(-c2nnc(SCc3nc4ccccc4[nH]3)o2)c1 | inactive | inactive | inactive | Active | inactive | inactive | inactive | inactive | inactive | inactive | inactive | inactive | inactive | inactive | inactive | inactive | inactive | inactive | 89.7 | inactive | Activity [21]: inactive; Activity [22]: inactive; Activity [23]: inactive; Activity [24]: inactive; Activity [25]: inactive; inhibition of growth at 500 ppm [26]: 69.4% |
| Nn1c(SCc2nc3ccccc3[nH]2)nnc1-c1ccccc1 | inactive | inactive | inactive | Active | inactive | inactive | inactive | inactive | inactive | inactive | inactive | inactive | inactive | inactive | inactive | inactive | inactive | inactive | 92.5 | inactive | Activity [21]: inactive; Activity [22]: inactive; Activity [23]: inactive; Activity [24]: inactive; Activity [25]: inactive; inhibition of growth at 500 ppm [26]: 74.5% |
